Calls of active or inactive are those of the source. No cut-off for these calls is given here.
What was measured:
AGS [1] = assay: Synergistic antiproliferative activity against human AGS cells assessed as combination index constant at 1.5 uM after 48 hrs in presence of 5 nM BTZ by CCK8 assay; type: functional
Method in brief: (§1)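 AGS cells at 6×10^3/well attached for 12 h, then exposed for 48 h to compound, bortezomib, or both at set concentrations. CCK-8 added for 4 h, then OD read at 450 nm. Inhibition rates E used for q = E(combo)/(E1+E2−E1×E2). Triplicate experiments.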

[2] = target: SUMO-activating enzyme (Homo sapiens) (UniProt Q9UBE0+Q9UBT2); assay: Inhibition of SAE in human AGS cells assessed as reduction in […]-SUMO conjugation level at 2 to 10 uM after 24 hrs by Western blot analysis; type: cell-based
Method in brief: (§2)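 AGS cells given 2, 4, 6, 8 or 10 μM compound or 0.1% DMSO for 24 h, washed in ice-cold PBS and lysed in RIPA on ice. Equal protein loads run by SDS-PAGE: non-reducing for NEDD8/SUMO/Ub conjugates, reducing for p27, NRF2, CDT1 and cleaved caspase-3. Blotted to PVDF with primary antibody overnight at 4 °C and HRP secondary, ECL detection, densitometry. Three repeats.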

[3] = target: T1, NEDD8 activating enzyme (Homo sapiens) (UniProt Q8TBC4+Q13564); assay: Inhibition of NAE in human AGS cells assessed as reduction in Ubc12-NEDD8 conjugation level after 24 hrs by Western blot analysis; type: cell-based; method in brief: as §2
AGS [4] = assay: Synergistic antiproliferative activity against human AGS cells assessed as combination index constant at 1 uM after 48 hrs in presence of 10 nM BTZ by CCK8 assay; type: functional; method in brief: as §1
AGS [5] = assay: Induction of apoptosis in human AGS cells after 36 hrs by Annexin-V-FITC/propidium iodide staining based flow cytometry; type: functional, cell-based
AGS [6] = assay: Induction of apoptosis in human AGS cells assessed as early apoptotic cells at 10 uM after 36 hrs by Annexin-V-FITC/propidium iodide staining based flow cytometry (reference value: 4.44%); type: functional
[7] = target: T1, NEDD8 activating enzyme (Homo sapiens); assay: Inhibition of NAE in human AGS cells assessed as reduction in Uba3-NEDD8 conjugation level after 24 hrs by Western blot analysis; type: cell-based; method in brief: as §2

## O=c1cc(-c2ccc(-c3ccccc3)cc2)c2ccc(N3CCC(NCCc4ccccc4)CC3)cc2o1
AGS [1]
  CI: 1.15
[2]
  inhibition: inactive
[3]
  inhibition: Dose-dependent effect
AGS [4]
  CI: 1.14
AGS [5]
  Activity: Dose-dependent effect
AGS [6]
  Activity: 38.71%
[7]
  inhibition: Dose-dependent effect
